Experimental data: ChEMBL document CHEMBL4396922, “Identification of new aryl hydrocarbon receptor (AhR) antagonists using a zebrafish model” (Bioorg Med Chem, 2019)
pIC50: −log10 of the molar value. The source made the active and inactive calls. No cut-off for these calls is given here.

Molecular target: T1, Aryl hydrocarbon receptor (Danio rerio, UniProt Q9YGV3)
T1 sequence (Q9YGV3 whole entry): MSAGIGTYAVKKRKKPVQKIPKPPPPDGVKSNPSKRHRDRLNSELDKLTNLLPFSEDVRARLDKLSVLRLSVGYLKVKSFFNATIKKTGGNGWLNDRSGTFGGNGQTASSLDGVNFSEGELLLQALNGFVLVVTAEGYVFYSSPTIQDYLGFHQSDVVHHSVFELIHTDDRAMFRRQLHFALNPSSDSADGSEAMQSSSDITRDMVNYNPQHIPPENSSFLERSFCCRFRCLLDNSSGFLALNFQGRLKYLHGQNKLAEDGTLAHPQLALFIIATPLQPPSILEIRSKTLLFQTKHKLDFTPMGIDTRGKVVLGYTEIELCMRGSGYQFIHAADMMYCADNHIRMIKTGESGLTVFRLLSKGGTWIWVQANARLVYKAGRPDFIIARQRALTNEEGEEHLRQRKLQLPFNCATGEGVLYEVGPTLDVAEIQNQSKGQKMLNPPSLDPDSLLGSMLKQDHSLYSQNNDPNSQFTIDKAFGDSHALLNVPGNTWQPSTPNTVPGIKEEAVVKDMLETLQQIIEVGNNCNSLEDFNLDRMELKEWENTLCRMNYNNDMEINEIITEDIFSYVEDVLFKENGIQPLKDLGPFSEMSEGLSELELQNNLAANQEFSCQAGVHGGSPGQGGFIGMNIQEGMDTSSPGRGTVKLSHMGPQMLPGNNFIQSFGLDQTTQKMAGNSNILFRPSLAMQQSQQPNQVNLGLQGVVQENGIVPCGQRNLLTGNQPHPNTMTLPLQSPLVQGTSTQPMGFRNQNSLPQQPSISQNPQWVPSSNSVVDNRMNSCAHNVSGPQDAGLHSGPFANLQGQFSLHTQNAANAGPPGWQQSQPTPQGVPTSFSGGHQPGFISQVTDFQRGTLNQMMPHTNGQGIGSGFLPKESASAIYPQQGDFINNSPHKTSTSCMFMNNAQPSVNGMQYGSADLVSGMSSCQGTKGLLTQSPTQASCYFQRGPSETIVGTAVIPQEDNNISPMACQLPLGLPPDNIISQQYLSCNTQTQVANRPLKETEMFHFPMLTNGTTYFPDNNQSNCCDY
Experiment: Antagonist activity at aryl hydrocarbon receptor in 30 hrs post fertilized transgenic cyp1a:EGFP zebrafish embryo assessed as receptor transcriptional activity by measuring cyp1A-mediated EGFP expression at 5 uM measured after 48 hrs by fluorescence stereomicroscopic analysis
Details: not given
Summary of the method: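 Screen format: 30 hpf Tg(cyp1a:nls-egfp) embryos, three per well in 200 µL E3 medium (pH 7.2) with 10 nM TCDD. Each compound was added singly at 5 µM in DMSO. Incubation 48 h, then EGFP scored by fluorescent stereomicroscopy.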

| SMILES | Activity |
| --- | --- |
| COc1ccccc1C(=O)CC(=O)c1ccccc1 | Not Active |
| COc1ccc(C(=O)CC(=O)c2ccccc2OC)cc1 | Not Active |
| COc1ccccc1C(=O)/C=C/c1ccc(OC(F)(F)F)cc1 | Not Active |
| COc1ccccc1C(=O)CC(=O)c1ccc(OCC(C)C)cc1 | Not Active |
| O=C(CC(=O)c1ccc(OC(F)(F)F)cc1)c1ccccc1 | Not Active |
| COc1cccc(C(=O)CC(=O)c2ccc(OC(F)(F)F)cc2)c1 | Active |
| COc1ccc(C(=O)CC(=O)c2ccc(OC(F)(F)F)cc2)cc1 | Not Active |
| COc1ccccc1-c1cc(-c2ccc(OC(F)(F)F)cc2)no1 | Not Active |
| CCOc1ccc(C(=O)CC(=O)c2ccccc2OC)cc1 | Active |
| COc1ccccc1C(=O)C(C)(C)C(=O)c1ccc(OC(C)C)cc1 | Not Active |
| COc1cc(O)c(C(=O)CC(=O)c2ccc(OC(C)C)cc2)c(OC)c1 | Not Active |
| COc1cccc(OC)c1C(=O)CC(=O)c1ccc(OC(C)C)cc1 | Not Active |
| COc1ccccc1-c1cc(-c2ccc(OC(C)C)cc2)no1 | Active |
| COc1ccccc1-c1cc(-c2ccc(OC(C)C)cc2)ncn1 | Active |
| COc1ccccc1-c1cc(-c2ccc(OC(F)(F)F)cc2)[nH]n1 | Not Active |
| COc1ccccc1-c1cc(-c2ccc(OC(C)C)cc2)[nH]n1 | Not Active |
| COc1ccccc1C(=O)CC(=O)c1cccc(OC(F)(F)F)c1 | Active |
| COc1ccccc1C(=O)CC(=O)c1ccc(OCc2ccccc2)cc1 | Not Active |
| CC(C)Oc1ccc(C(=O)CC(=O)c2ccccc2OC(F)(F)F)cc1 | Not Active |

Molecular target: T1, Aryl hydrocarbon receptor
Experiment: Antagonist activity at zebrafish AhR2 expressed in COS7 cells transfected with ARNT-1c, Cyp1a-firefly luciferase and pRL-TK Renilla luciferase plasmids assessed as inhibition of AhR transcriptional activity administered at 5 hrs post-transfection treated with TCDD at 1 hr post-compound treatment and measured for 10 sec after a 3 sec delay at 18 hrs post-TCDD challenge by dual luciferase reporter …
Assay type: cell-based
Details: not given

| SMILES | pIC50 |
| --- | --- |
| Cc1ccccc1/N=N/c1ccc(NC(=O)c2ccnn2C)c(C)c1 | 7.01 |

System: not listed separately
Experiment: Toxicity in 30 hrs post fertilized transgenic cyp1a:EGFP zebrafish embryo
Assay type: ADME, Danio rerio
Details: in vivo

| SMILES | Activity |
| --- | --- |
| COc1ccccc1C(=O)/C=C/c1ccc(OC(F)(F)F)cc1 | Toxic |
| COc1ccccc1-c1cc(-c2ccc(OC(F)(F)F)cc2)[nH]n1 | Toxic |
| COc1ccccc1-c1cc(-c2ccc(OC(C)C)cc2)[nH]n1 | Toxic |

Species: Homo sapiens
Experiment: Ex vivo expansion of human CD34-positive blood stem/progenitor cells assessed as increase in CD34+ cell population incubated for 5 weeks supplemented with fresh medium containing human recombinant thrombopoietin, stem cell factor, FLT-3 ligand and IL-3 by flow cytometry relative to control
Assay type: functional
Details: not given
Summary of the method: (§1)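 Human cord blood CD34⁺ progenitors, 5 x 10⁴ cells in DXF expansion medium with supplement and cytokine mix (TPO, SCF, flt-3 ligand, IL-3), treated with compound at seeding. Cultured 5 weeks at 37°C, 5% CO2, density kept at 5 x 10⁵–2 x 10⁶ cells/ml. Cells stained with anti-CD34-APC plus CD45RA- or Lin-FITC and counted by flow cytometry; vehicle 0.01% DMSO.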

| SMILES | fold change (FC) |
| --- | --- |
| COc1ccccc1C(=O)/C=C/c1ccc(OC(C)C)cc1 | > 4 |

Species: Homo sapiens
Experiment: Ex vivo expansion of human CD34-positive blood stem/progenitor cells assessed as CD34+ cell population incubated for 5 weeks supplemented with fresh medium containing human recombinant thrombopoietin, stem cell factor, FLT-3 ligand and IL-3 by flow cytometry
Assay type: functional
Details: not given
Summary of the method: as §1

| SMILES | Activity |
| --- | --- |
| COc1ccccc1C(=O)CC(=O)c1ccc(OC(F)(F)F)cc1 | inactive |
| COc1ccccc1C(=O)CC(=O)c1ccc(OC(C)C)cc1 | inactive |
| Cc1ccccc1/N=N/c1ccc(NC(=O)c2ccnn2C)c(C)c1 | inactive |
| CCOc1ccccc1C(=O)CC(=O)c1ccc(OC(C)C)cc1 | inactive |
